Fewer inactive variants are shown than the library holds.
B1: tRNA (parent)
chain: GUUCCGUUGGCGUAAUGGUAACGCGUCUCCCUCCUAAGGAGAAGACUGCGGGUUCGAGUCCCGUACGGAACG

Variants of: B1
Assay: yeast fitness relative to wild type (ratio to wild type); higher = fitter; tRNA-Arg(CCU), competitive growth, 37 C, YPD
How it was run: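 A pool of Saccharomyces cerevisiae strains, each with a tRNA-Arg(CCU) gene variant at the native genomic locus, was competed in YPD at 37°C for 24 hours across six parallel replicates. The variants had been chemically synthesised at a 3% per-site mutation rate over 69 sites, and gene amplicons before and after competition were read by 100-nucleotide paired-end sequencing. Darwinian fitness relative to wild type rested on changes in genotype frequencies. Genotypes required ≥ 100 starting reads, and estimates < 0.5 were set to 0.5.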

Variant	yeast fitness
G12A A65G	0.98
C49U A65U A69U	0.861
U19G A42C A43C	0.951
G23A A70G	0.689
C49U G68U	0.976
C5G A15C G18C C49U U64A A69U	≤ 0.5
G25C A42U	0.869
U16A A37G C62U	0.543
U7A U54A	0.506
U7A A21C C31G	≤ 0.5
A37U G44A C66U	0.535
G18A G41C A42G U54A	≤ 0.5
U3A G12C U13C C49U G56C	≤ 0.5
G39C A43C A45G C60G	≤ 0.5
C30U C31U A40C A65C	≤ 0.5
C5G C22A G25A A37U	0.596
A36U G39C	0.669
G10C A14U G51A C62U	≤ 0.5
A43G U47C C62U	0.644
A15C U16A	0.628
C33U C46A C55G	0.604
U13G C30U U32C	0.686
A21U A36C C60G A65C	0.575
G23A G48C C55G	≤ 0.5

Variant	yeast fitness
C22G C27G C31G G56A C61G A69U	≤ 0.5
A14U C30A C66U	0.547
U13A U16A A43C	0.564
U3A C30G	0.598
U16A G48A	0.896
U2G A15U	0.75
G6C U35A G44C	0.569
G6C C33G G38C	≤ 0.5
G6C G17A C30U A42C A65G C66G G68A	≤ 0.5
G6A C11A U47C	≤ 0.5
U7C C49U G56A A65C	0.607
C5A U8C C27U A40G C49U C55G	≤ 0.5
A42G C66A	0.599
C11A A21G C31G A36U A65U	≤ 0.5
C22A G23C C49G C60U	≤ 0.5
U8C G12A U19C C34G C66U A69U	≤ 0.5
C27G C31A A69U	0.589
A15U C27U G44C G58C G63C	≤ 0.5
U3C G48C C55A	0.541
C46G G67C	0.86
C5A A20U C31U C61U U64A	≤ 0.5
C5U G50A G63A	0.608
C29G G44A G58C	≤ 0.5
C22G G38C	0.775

Variant	yeast fitness
U28C A70C	0.878
C11U C29G C31U G58U A65G G67A	≤ 0.5
U3A A21G U35A A40U U54C	≤ 0.5
C30U C61G A65C	≤ 0.5
C31U A42G C62U A69C	0.542
G10C A45U C49G	0.583
C34U A40C A43G	0.513
U8A G18C C24A U32C A69U	0.565
A21C C22A C29U C49G	≤ 0.5
G17A C61A G63A G67A	0.542
G12C C30G A37G U47G	≤ 0.5
A42U A57C	0.681
C22A C60A C61G	0.565
C29G A40U G67C	0.517
A21C G23A C49A C60G G63A	≤ 0.5
G39C C49U A65U	≤ 0.5
U13A G23C C27G C61A C62U	≤ 0.5
U7C C11G C24U G48A G63A	≤ 0.5
U7A A42G	0.655
G17A A20C G44C	0.617
C4U C5G C29U G63A A65G	0.535
C24G C34G A69U	≤ 0.5
U26C U35A C62U	0.523
G10C C30U U54A	≤ 0.5

Variant	yeast fitness
U8A C29U C34U C49A G67A	≤ 0.5
U19G C22U C49U C62A	≤ 0.5
A21C G58C C66U	≤ 0.5
A21U C27G C33U C34A	≤ 0.5
A14G C66U	0.891
C5G G17C G50A A65U	≤ 0.5
A20U C34U C46U G51A C66U	≤ 0.5
C4G U26A C30U G48A U54A C55G A65U	≤ 0.5
U16C C29G	0.619
C22U G50U G63A	≤ 0.5
G12A C24U A65U G68A	≤ 0.5
U19A A70U	1.03
C29U U32C U35G A70U	≤ 0.5
U3A C27U G67U	0.606
G6A A36U C66A G68C	≤ 0.5
G9A G39C G44C C55A	0.606
C4G A45U G48C C49G	≤ 0.5
A14C C34U G39C C55U G56C	≤ 0.5
U3C G38A G48A	0.595
A15U U19A A20G A40U A43U C60G C62U	0.518
G17C G25C C66U	≤ 0.5
C5U C11U A65U C66G	≤ 0.5
G41U C46A A70U	0.632
C30A A65U A69C	0.692

Variant	yeast fitness
U3A C11U A20G	0.654
U16A C30G A37C	≤ 0.5
C4G U35C C55A A69U	≤ 0.5
C24G G38C C46A	≤ 0.5
C22U C34A	0.641
C11U U16C U19C	0.929
G6A G10C	0.725
A45C U59C A70C	0.741
A14G C24G G52A	≤ 0.5
C27A C49A G56C A65G	≤ 0.5
G25C C49G	0.781
G9C A42G C62G A69G	≤ 0.5
C4A A45U C62U G68A	0.562
U8G C22U U28C C62A	≤ 0.5
G12C A15G C29U A42U U47C C62U	≤ 0.5
U2C C24U A70C	0.708
U3C A14U A20C C24G C55U A69C	≤ 0.5
U13C A36C A43C C60A	0.566
C22U A37C G52C C62U	≤ 0.5
U8C C33U	0.728
U16G G18C A21U	0.59
C55G C62G	0.602
C5G G52C C66U	≤ 0.5
G52U A65G	0.793

Variant	yeast fitness
G10C U64A	0.671
G58C C66G	0.711
U13A C27G A43C A45U U64C	0.582
C5G G39A C49U	0.524
G10A U26C G56A	0.542
G9C A42U C62G	≤ 0.5
G6A C22U A42C U54A	≤ 0.5
A36U A57C C62U	0.627
A15U A21C G23C C55A	≤ 0.5
A15C G17A C22U G23C G51A	0.565
C11U C31A A57C	≤ 0.5
A14U C27G	0.611
C4A U28C U47C	≤ 0.5
U26A C27A U28A C34U G68A A69C	0.534
A15G A20C C24G	0.626
C11G C46U	0.752
U3G C30U G48A	≤ 0.5
C24G A40C	0.601
A45U U59C	0.897
C31U A36C	0.842
U19A C29G U54C G58A	≤ 0.5
A57U A65U G67A G68C	≤ 0.5
A14C C22U C66U	≤ 0.5
G12A G50C	0.757

Variant	yeast fitness
C4G U7A G9A C11U C30G	0.545
C5U C24A G67C	0.547
G12A C24U G41A	0.544
A69G	0.982
C46G A65C	0.97
U3C C4U U64A	0.617
G9A C60G	0.629
C24U C46U G51C	≤ 0.5
C11G U26A U54C	≤ 0.5
U3A C31U A40C	0.566
G12C U28C C30U C66A	≤ 0.5
U3C C46A G50A	0.731
G41A C60G C61U A65G	0.644
C5G G6A C29G	0.533
C24G C30A C62G	≤ 0.5
C5U C31A G56A	0.562
U8G G10C U13G C29A C34G A43C C60G	≤ 0.5
G9A C29A A37G G58A	0.571
G10C G18C C24U	≤ 0.5
A14G C30A C34G	0.508
G39C C46G A70U	0.603
A14U G25A A42G C66G	0.767
G23A C34U C66U	0.586

From the RNAGym collection of RNA variant scans (doi:10.1126/science.aae0568)
